Test results from ChEMBL document CHEMBL1137210, “DNA binding ligands with improved in vitro and in vivo potency against drug-resistant Staphylococcus aureus” (2004).
≈ marks a conversion by molar mass, not a printed value.

Legend:
Assay type in all cases: functional
Staphylococcus aureus [1] = assay: Minimum inhibitory concentration required for antibacterial activity against methicillin-resistant Staphylococcus aureus with 2% human plasma albumin; value ranges from 0.13-0.25
Procedure, shortened: (§1)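 MRSA ATCC 27660, with 2% human plasma albumin added to the test medium during MIC determination.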

Mus musculus [2] = assay: No. of mice survived infected intraperitoneally with methicillin-resistant Staphylococcus aureus after 5 days of treatment at a dose of 25 mg/kg (Total mice tested 5); conditions: route intravenous
Procedure, shortened: (§2)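 Mouse peritonitis model: intraperitoneal infection with a 5–10 × LD50 inoculum of MRSA ATCC 27660. A single intravenous dose was given 1 h post-infection, alongside vehicle and vancomycin controls. Animals were monitored for 5 days, with survival as the primary endpoint; 5 mice per dose group.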

Staphylococcus aureus [3] = assay: Minimum inhibitory concentration required for antibacterial activity against methicillin-resistant Staphylococcus aureus 27660
Staphylococcus aureus [4] = assay: Minimum inhibitory concentration required for antibacterial activity against methicillin-susceptible Staphylococcus aureus 13709
Staphylococcus aureus [5] = assay: Minimum inhibitory concentration required for antibacterial activity against methicillin-susceptible Staphylococcus aureus 13709; value ranges from <0.03-0.06
Mus musculus [6] = assay: No. of mice survived infected intraperitoneally with methicillin-resistant Staphylococcus aureus after 5 days of treatment at a dose of 3 mg/kg (Total mice tested 5); procedure, shortened: as §2
Mus musculus [7] = assay: No. of mice survived infected intraperitoneally with methicillin-resistant Staphylococcus aureus after 5 days of treatment at a dose of 10 mg/kg (Total mice tested 5); procedure, shortened: as §2
Staphylococcus aureus [8] = assay: Minimum inhibitory concentration required for antibacterial activity against methicillin-resistant Staphylococcus aureus with 2% human plasma albumin; value ranges from 0.25-1; procedure, shortened: as §1
Mus musculus [9] = assay: No. of mice survived infected intraperitoneally with methicillin-resistant Staphylococcus aureus after 5 days of treatment at a dose of 1 mg/kg (Total mice tested 5); procedure, shortened: as §2
Staphylococcus aureus [10] = assay: Minimum inhibitory concentration required for antibacterial activity against methicillin-resistant Staphylococcus aureus 27660; value ranges from 0.03-0.06
Staphylococcus aureus [11] = assay: Minimum inhibitory concentration required for antibacterial activity against methicillin-resistant Staphylococcus aureus with 2% human plasma albumin; procedure, shortened: as §1
Enterococcus faecium = assay: Minimum inhibitory concentration required for antibacterial activity against vancomycin-resistant Enterococcus faecium 51559
Streptococcus pneumoniae = assay: Minimum inhibitory concentration required for antibacterial activity against penicillin-resistant Streptococcus pneumoniae 51422
Staphylococcus aureus [12] = assay: Minimum inhibitory concentration required for antibacterial activity against vancomycin-resistant Staphylococcus aureus HMC3
Staphylococcus aureus [13] = assay: Minimum inhibitory concentration required for antibacterial activity against methicillin-susceptible Staphylococcus aureus 13709; value ranges from 0.03-0.06
Staphylococcus aureus [14] = assay: Minimum inhibitory concentration required for antibacterial activity against methicillin-resistant Staphylococcus aureus 27660; value ranges from 0.06-0.13
Staphylococcus aureus [15] = assay: Minimum inhibitory concentration required for antibacterial activity against methicillin-susceptible Staphylococcus aureus 13709; value ranges from 0.13-0.06
Staphylococcus aureus [16] = assay: Minimum inhibitory concentration required for antibacterial activity against methicillin-resistant Staphylococcus aureus with 2% human plasma albumin; value ranges from 1-2; procedure, shortened: as §1
Staphylococcus aureus [17] = assay: Minimum inhibitory concentration required for antibacterial activity against methicillin-resistant Staphylococcus aureus 27660; value ranges from 0.25-0.5
Staphylococcus aureus [18] = assay: Minimum inhibitory concentration required for antibacterial activity against methicillin-resistant Staphylococcus aureus with 2% human plasma albumin; value ranges from 0.13-1; procedure, shortened: as §1
Staphylococcus aureus [19] = assay: Minimum inhibitory concentration required for antibacterial activity against methicillin-resistant Staphylococcus aureus with 4% human plasma albumin
Procedure, shortened: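 MIC against MRSA determined with 4% human plasma albumin present in the test medium.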

[20] = Staphylococcus aureus, Plasma, read-out: MIC

| SMILES | Efficacy (Mus musculus [2]) | MIC (Staphylococcus aureus [3]) [µg/mL] | MIC (Staphylococcus aureus [4]) [µg/mL] | MIC (Staphylococcus aureus [11]; [20]) [µg/mL] | MIC (Enterococcus faecium) [µg/mL] | MIC (Streptococcus pneumoniae) [µg/mL] | further results |
| --- | --- | --- | --- | --- | --- | --- | --- |
| COC1CCN(CCNC(=O)c2nc(NC(=O)c3ccc(NC(=O)c4cc(NC(=O)c5cc6ccccc6cn5)cn4C)cc3)cn2C)CC1 | 2 | 0.03 (≈ 0.0443 µM) | 0.03 (≈ 0.0443 µM) |  |  |  | MIC (Staphylococcus aureus [1]): 0.25 µg/mL (≈ 0.369 µM) |
| Cn1cc(NC(=O)c2cc3ccccc3cn2)cc1C(=O)Nc1ccc(C(=O)Nc2cn(C)c(C(=O)NCCN3CCC(O)CC3)n2)cc1 | 5 |  |  |  |  |  | MIC (Staphylococcus aureus [5]): 0.06 µg/mL (≈ 0.0904 µM); Efficacy (Mus musculus [6]): 2; Efficacy (Mus musculus [7]): 5; MIC (Staphylococcus aureus [8]): 1 µg/mL (≈ 1.51 µM); Efficacy (Mus musculus [9]): 0; MIC (Staphylococcus aureus [10]): 0.06 µg/mL (≈ 0.0904 µM) |
| COCCN(CCNC(=O)c1cc(NC(=O)c2ccc(NC(=O)c3cc(NC(=O)c4cc5ccccc5cn4)cn3C)cc2)cn1C)CCOC |  | 8 (≈ 11.5 µM) | 4 (≈ 5.76 µM) | 32 (≈ 46.1 µM) |  |  |  |
| COC1CCN(CCNC(=O)c2cc(NC(=O)c3ccc(NC(=O)c4cc(NC(=O)c5cc6ccccc6cn5)cn4C)cc3)cn2C)CC1 |  | 1 (≈ 1.48 µM) | 1 (≈ 1.48 µM) | 8 (≈ 11.8 µM) |  |  |  |
| Cn1cc(NC(=O)c2ccc(NC(=O)c3nc(NC(=O)c4cc5ccccc5cn4)cn3C)cc2)nc1C(=O)NCCN1CCOCC1 |  | 0.06 (≈ 0.0922 µM) | 0.13 (≈ 0.2 µM) | 1 (≈ 1.54 µM) | 0.13 (≈ 0.2 µM) | 0.25 (≈ 0.384 µM) |  |
| Cn1cc(NC(=O)c2cc3ccccc3cn2)cc1C(=O)Nc1ccc(C(=O)Nc2cn(C)c(C(=O)NCCN3CCN(CCO)CC3)n2)cc1 | 5 | 0.06 (≈ 0.0866 µM) | 0.06 (≈ 0.0866 µM) | 1 (≈ 1.44 µM) |  |  |  |
| Cn1cc(NC(=O)c2ccc(NC(=O)c3cc(NC(=O)c4cc5ccccc5cn4)cn3C)cc2)cc1C(=O)NCCN1CCOCC1 | 5 | 0.06 (≈ 0.0925 µM) | 0.06 (≈ 0.0925 µM) | 1 (≈ 1.54 µM) | 1 (≈ 1.54 µM) | 0.06 (≈ 0.0925 µM) | MIC (Staphylococcus aureus [12]): 250 ng/mL (≈ 0.385 µM); Efficacy (Mus musculus [6]): 0; Efficacy (Mus musculus [7]): 3; MIC (Staphylococcus aureus [13]): 0.06 µg/mL (≈ 0.0925 µM); MIC (Staphylococcus aureus [11]): 1 µg/mL (≈ 1.54 µM); MIC (Staphylococcus aureus [14]): 0.13 µg/mL (≈ 0.2 µM) |
| Cn1cc(NC(=O)c2cc3ccccc3cn2)cc1C(=O)Nc1ccc(C(=O)Nc2cn(C)c(C(=O)NCCN3CCOCC3)n2)cc1 |  | 0.008 (≈ 0.0123 µM) | 0.008 (≈ 0.0123 µM) | 0.13 (≈ 0.2 µM) | 0.008 (≈ 0.0123 µM) | 0.03 (≈ 0.0462 µM) | MIC (Staphylococcus aureus [12]): 8 ng/mL (≈ 0.0123 µM); Efficacy (Mus musculus [7]): 1 |
| Cn1cc(NC(=O)c2ccc(NC(=O)c3nc(NC(=O)c4cc5ccccc5cn4)cn3C)cc2)cc1C(=O)NCCN1CCOCC1 |  | 16 (≈ 24.6 µM) | 2 (≈ 3.08 µM) | 32 (≈ 49.3 µM) | 0.5 (≈ 0.77 µM) | 0.5 (≈ 0.77 µM) |  |
| COCCN(CCNC(=O)c1nc(NC(=O)c2ccc(NC(=O)c3cc(NC(=O)c4cc5ccccc5cn4)cn3C)cc2)cn1C)CCOC | 0 |  |  |  |  |  | MIC (Staphylococcus aureus [15]): 0.13 µg/mL (≈ 0.187 µM); MIC (Staphylococcus aureus [16]): 2 µg/mL (≈ 2.87 µM); MIC (Staphylococcus aureus [17]): 0.5 µg/mL (≈ 0.719 µM) |
| Cn1cc(NC(=O)c2ccc(NC(=O)c3cc(NC(=O)c4cc5ccccc5cn4)cn3C)cc2)cc1C(=O)NCCN1CCN(CCO)CC1 |  | 16 (≈ 23.1 µM) | 32 (≈ 46.3 µM) | > 32 |  |  |  |
| Cn1cc(NC(=O)c2cc3cc4c(cc3s2)OCO4)cc1C(=O)Nc1ccc(C(=O)Nc2cn(C)c(C(=O)NCCN3CCC(O)CC3)n2)cc1 |  | 0.008 (≈ 0.0112 µM) | 0.008 (≈ 0.0112 µM) |  |  |  | MIC (Staphylococcus aureus [12]): 8 ng/mL (≈ 0.0112 µM); Efficacy (Mus musculus [6]): 4; MIC (Staphylococcus aureus [18]): 1 µg/mL (≈ 1.4 µM); Efficacy (Mus musculus [9]): 3 |
| Cn1cc(NC(=O)c2ccc(NC(=O)c3cc(NC(=O)c4cc5ccccc5cn4)cn3C)cc2)cc1C(=O)NCCN1CCC(O)CC1 |  | 0.5 (≈ 0.754 µM) | 0.5 (≈ 0.754 µM) |  |  |  | MIC (Staphylococcus aureus [19]): 16 µg/mL (≈ 24.1 µM) |
